According to ChEMBL document CHEMBL4038284, “Synthesis of novel quinoline-based 4,5-dihydro-1H-pyrazoles as potential anticancer, antifungal, antibacterial and antiprotozoal agents” (Eur J Med Chem, 2017):
Active and inactive are the calls of the source.

How the values were obtained:
A549 = test: Growth inhibition of human A549/ATCC cells at 10 uM incubated for 48 hrs by sulforhodamine B assay; format: functional, cell-based
In short: (§1)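 NCI 60-cell-line screen at a single 10 µM dose. Cells in RPMI-1640 with 5% FBS and 2 mM L-glutamine, pre-incubated 24 h, then treated for 48 h at 37 °C. TCA fixation, sulforhodamine B staining, absorbance at 515 nm. Percentage growth calculated against time-zero and untreated controls.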

UACC-257 = test: Growth inhibition of human UACC257 cells at 10 uM incubated for 48 hrs by sulforhodamine B assay; format: functional, cell-based
In short: (§2)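 NCI-60 single-dose screen at 10 µM for 48 h. Cells were grown in RPMI-1640 with 5% FBS and 2 mM L-glutamine and preincubated 24 h before compound. Time-zero plates were TCA-fixed at compound addition. After exposure, cells were TCA-fixed, stained with SRB and read at 515 nm. Percentage growth was calculated against time-zero and untreated-control absorbances.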

786-0 = test: Growth inhibition of human 786-0 cells at 10 uM incubated for 48 hrs by sulforhodamine B assay; format: functional, cell-based; in short: as §1
RXF 393 = test: Growth inhibition of human RXF393 cells at 10 uM incubated for 48 hrs by sulforhodamine B assay; format: functional, cell-based
In short: (§3)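 NCI 60-line panel, single 10 μM dose. Cells were grown in RPMI-1640 with 5% FBS and 2 mM L-glutamine and pre-incubated 24 h before compound addition (DMSO stock). Exposure was 48 h at 37 °C, 5% CO2. Cells were fixed with cold TCA (10% final), stained with 0.4% SRB, bound dye dissolved in 10 mM Tris base, A515 read. Growth was taken relative to time-zero and untreated control plates.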

Cryptococcus neoformans = test: Growth inhibition of Cryptococcus neoformans ATCC 32264 at 7.8 ug/ml incubated for 48 hrs under dark condition by broth microdilution method relative to control; format: functional; details: ATCC 32264, 48 h, read-out: GI
In short: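 CLSI M27-A3 broth microdilution in RPMI-1640, DMSO ≤1%. Inoculum 1-5 × 10^3 CFU/mL. Incubated 48 h at 30 °C, dark. % inhibition = 100 − (OD405 test − sterility control)/(OD405 growth control − sterility control), with growth and sterility control wells. Triplicate.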

SK-OV-3 = test: Growth inhibition of human SKOV3 cells at 10 uM incubated for 48 hrs by sulforhodamine B assay; format: functional, cell-based; in short: as §2
SW-620 = test: Growth inhibition of human SW620 cells at 10 uM incubated for 48 hrs by sulforhodamine B assay; format: functional, cell-based; in short: as §2
HOP-62 = test: Growth inhibition of human HOP62 cells at 10 uM incubated for 48 hrs by sulforhodamine B assay; format: functional, cell-based; in short: as §1
SK-MEL-5 = test: Growth inhibition of human SK-MEL-5 cells at 10 uM incubated for 48 hrs by sulforhodamine B assay; format: functional, cell-based; in short: as §2
CAKI-1 = test: Growth inhibition of human Caki1 cells at 10 uM incubated for 48 hrs by sulforhodamine B assay; format: functional, cell-based; in short: as §1
T47D = test: Growth inhibition of human T47D cells at 10 uM incubated for 48 hrs by sulforhodamine B assay; format: functional, cell-based; in short: as §2
Hs-578T = test: Growth inhibition of human Hs578T cells at 10 uM incubated for 48 hrs by sulforhodamine B assay; format: functional, cell-based; in short: as §3
Escherichia coli = test: Antibacterial activity against Escherichia coli ATCC 25922 after 24 hrs by resazurin dye based microdilution assay; format: functional; details: ATCC 25922, 24 h
In short: (§4)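 MIC taken as the lowest concentration giving visible inhibition and/or by resazurin (1 mg/mL). Gentamicin was the control. Run in duplicate, repeated at least three times.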

HL-60(TB) = test: Growth inhibition of human HL-60(TB) cells at 10 uM incubated for 48 hrs by sulforhodamine B assay; format: functional, cell-based
In short: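 NCI 60-line single-dose screen at 10 μM, 48 h. Cells in RPMI-1640 with 5% FBS and 2 mM L-glutamine at 37 °C, 5% CO2. Growth measured by TCA fixation and SRB staining (515 nm), relative to time-zero and untreated control wells.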

COLO 205 = test: Growth inhibition of human COLO205 cells at 10 uM incubated for 48 hrs by sulforhodamine B assay; format: functional, cell-based; in short: as §1
Klebsiella pneumoniae = test: Antibacterial activity against ESBL positive Klebsiella pneumoniae ATCC 700603 after 24 hrs by resazurin dye based microdilution assay; format: functional; details: Klebsiella pneumoniae, 700603, 24 h; in short: as §4
MDA-MB-468 = test: Growth inhibition of human MDA-MB-468 cells at 10 uM incubated for 48 hrs by sulforhodamine B assay; format: functional, cell-based; in short: as §3
OVCAR-8 = test: Growth inhibition of human OVCAR8 cells at 10 uM incubated for 48 hrs by sulforhodamine B assay; format: functional, cell-based; in short: as §3
U-251 = test: Growth inhibition of human U251 cells at 10 uM incubated for 48 hrs by sulforhodamine B assay; format: functional, cell-based; in short: as §2
SK-MEL-28 = test: Growth inhibition of human SK-MEL-28 cells at 10 uM incubated for 48 hrs by sulforhodamine B assay; format: functional, cell-based; in short: as §2
NCI-H226 = test: Growth inhibition of human NCI-H226 cells at 10 uM incubated for 48 hrs by sulforhodamine B assay; format: functional, cell-based; in short: as §3
UO-31 = test: Growth inhibition of human UO31 cells at 10 uM incubated for 48 hrs by sulforhodamine B assay; format: functional, cell-based; in short: as §2
NCI-H322M = test: Growth inhibition of human NCI-H322M cells at 10 uM incubated for 48 hrs by sulforhodamine B assay; format: functional, cell-based; in short: as §3
SF-268 = test: Growth inhibition of human SF268 cells at 10 uM incubated for 48 hrs by sulforhodamine B assay; format: functional, cell-based; in short: as §3
Candida albicans = test: Antifungal activity against Candida albicans ATCC 10231 incubated for 48 hrs under dark condition by broth microdilution method; format: functional; details: ATCC 10231, 48 h
In short: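 CLSI M27-A3 broth microdilution in RPMI-1640, DMSO ≤1%, compounds at 250-0.98 µg/mL final. Inoculum 1-5 × 10^3 CFU/mL. Incubated 48 h at 30 °C in a moist dark chamber, read at OD405. MIC80 and MIC50 taken from % inhibition dose-response curves (mean ± SEM, triplicate). Amphotericin B was the positive control.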

SNB-75 = test: Growth inhibition of human SNB75 cells at 10 uM incubated for 48 hrs by sulforhodamine B assay; format: functional, cell-based; in short: as §2
SNB-19 = test: Growth inhibition of human SNB19 cells at 10 uM incubated for 48 hrs by sulforhodamine B assay; format: functional, cell-based; in short: as §2
U-937 = test: Cytotoxicity against human U937 cells after 72 hrs by MTT assay; format: cell-based; details: u-937, 72 h
In short: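 Exponentially growing U-937 at 1 × 10^5 cells/mL in RPMI-1640 with 10% FBS were exposed to 200, 50, 12.5 and 3.125 µg/mL for 72 h at 37 °C, 5% CO2. MTT for 3 h, stopped with isopropanol/SDS, formazan read at 570 nm, blank-corrected. LC50 by Probit from % viability against untreated cells. Triplicate, at least two independent experiments.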

NCI-H522 = test: Growth inhibition of human NCI-H522 cells at 10 uM incubated for 48 hrs by sulforhodamine B assay; format: functional, cell-based; in short: as §3
PC-3 = test: Growth inhibition of human PC3 cells at 10 uM incubated for 48 hrs by sulforhodamine B assay; format: functional, cell-based; in short: as §3

Clc1ccc(C2=NN(c3ccc(Cl)cc3)C(c3cccc(Nc4ccnc5cc(Cl)ccc45)c3)C2)cc1 (stereo unspecified)
18.4%: inhibition of growth at 7.8 µg/mL (Cryptococcus neoformans)
≥ 250 µg/mL: MIC50 (Candida albicans) | MIC80 (Candida albicans)
> 200 µg/mL: LC50 (U-937)
inactive: growth inhibition (GI) (A549) | growth inhibition (GI) (UACC-257) | growth inhibition (GI) (786-0) | growth inhibition (GI) (RXF 393) | growth inhibition (GI) (SK-OV-3) | growth inhibition (GI) (SW-620) | growth inhibition (GI) (HOP-62) | growth inhibition (GI) (SK-MEL-5) | growth inhibition (GI) (CAKI-1) | growth inhibition (GI) (T47D) | growth inhibition (GI) (Hs-578T) | growth inhibition (GI) (HL-60(TB)) | growth inhibition (GI) (COLO 205) | growth inhibition (GI) (MDA-MB-468) | growth inhibition (GI) (OVCAR-8) | growth inhibition (GI) (U-251) | growth inhibition (GI) (SK-MEL-28) | growth inhibition (GI) (NCI-H226) | growth inhibition (GI) (UO-31) | growth inhibition (GI) (NCI-H322M) | growth inhibition (GI) (SF-268) | growth inhibition (GI) (SNB-75) | growth inhibition (GI) (SNB-19) | growth inhibition (GI) (NCI-H522) | growth inhibition (GI) (PC-3)
> 1000 µg/mL: MIC (Escherichia coli) | MIC (Klebsiella pneumoniae)
